# Source: ChEMBL document CHEMBL3244382, “Structural requirements for antileukemic activity among the naturally occurring and semisynthetic maytansinoids” (J Med Chem, 1978)
# Active and inactive are the calls of the source.
# How the values were obtained:
# [1] = test system: P388; experiment: Antitumor activity against mouse P388 cells allografted in PS mouse assessed as median survival time at 25 ug/kg relative to control; type: functional
# How it was run: (§1)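 P388 leukemia (PS) in mice, six mice started per dose group. Read-out is T/C: median survival time of the treated group divided by that of the untreated control group, expressed as a percent. The NIH protocol counts a compound as active when T/C > 125%.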
# [2] = test system: Mus musculus; experiment: Toxicity in PS mouse allografted with mouse P388 cells assessed as change in body weight at 100 ug/kg relative to control; type: organism-based; conditions: in vivo, 0.1 mg/kg
# How it was run: (§2)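 P388 (PS) leukemia in mice, 6 mice per dose group. Weight change is the difference in grams between treated and control animals. Survivors are recorded on toxicity day, normally 4 days after the first injection.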
# [3] = test system: Mus musculus; experiment: Toxicity in PS mouse allografted with mouse P388 cells assessed as change in body weight at 50 ug/kg relative to control; type: organism-based; conditions: in vivo, 0.05 mg/kg; how it was run: as §2
# [4] = test system: P388; experiment: Antitumor activity against mouse P388 cells allografted in PS mouse assessed as median survival time at 100 ug/kg relative to control; type: functional; how it was run: as §1
# [5] = test system: Paracentrotus lividus; experiment: Antimitotic activity against sea urchin eggs assessed as drug level causing inhibition of mitosis; type: functional; conditions: Egg
# [6] = test system: P388; experiment: Antitumor activity against mouse P388 cells allografted in PS mouse assessed as median survival time at 1.6 ug/kg relative to control; type: functional; how it was run: as §1
# [7] = test system: Mus musculus; experiment: Toxicity in PS mouse allografted with mouse P388 cells assessed as change in body weight at 0.4 ug/kg relative to control; type: organism-based; conditions: in vivo, 0.0004 mg/kg
# How it was run: (§3)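 PS (P388 leukemia) mice, six per dose group. Toxicity read as the difference in grams between the weights of treated and control animals.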
# [8] = target: Tubulin (Homo sapiens) (UniProt P68371+Q9H4B7+P0DPH7+P68366+Q13509+Q71U36+P04350+Q3ZCM7+P07437+P68363+Q9BQE3+Q6PEY2+Q13885+Q9BVA1+Q9BUF5); experiment: Inhibition of brain tubulin polymerization (unknown origin) at 37 degC by spectrophotometry
# [9] = test system: Mus musculus; experiment: Toxicity in PS mouse allografted with mouse P388 cells assessed as survival at 50 ug/kg after 4 days; type: organism-based; conditions: in vivo, 0.05 mg/kg, 96 h
# How it was run: (§4)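 PS (P388) leukemic mice, six started per dose group. Toxicity scored as survivors on the toxicity day over the number of mice started. The toxicity day is normally 4 days after the first injection.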
# [10] = test system: Mus musculus; experiment: Toxicity in PS mouse allografted with mouse P388 cells assessed as change in body weight at 12.5 ug/kg relative to control; type: organism-based; conditions: in vivo, 0.0125 mg/kg; how it was run: as §2
# [11] = test system: P388; experiment: Antitumor activity against mouse P388 cells allografted in PS mouse assessed as median survival time at 3.1 ug/kg relative to control; type: functional; how it was run: as §1
# [12] = test system: P388; experiment: Antitumor activity against mouse P388 cells allografted in PS mouse assessed as median survival time at 0.4 ug/kg relative to control; type: functional; how it was run: as §1
# [13] = test system: Mus musculus; experiment: Toxicity in PS mouse allografted with mouse P388 cells assessed as change in body weight at 1.6 ug/kg relative to control; type: organism-based; conditions: in vivo, 0.0016 mg/kg; how it was run: as §2
# [14] = test system: Mus musculus; experiment: Toxicity in PS mouse allografted with mouse P388 cells assessed as survival at 12.5 ug/kg after 4 days; type: organism-based; conditions: in vivo, 0.0125 mg/kg, 96 h; how it was run: as §4
# [15] = test system: Mus musculus; experiment: Toxicity in PS mouse allografted with mouse P388 cells assessed as change in body weight at 0.8 ug/kg relative to control; type: organism-based; conditions: in vivo, 0.0008 mg/kg; how it was run: as §3
# [16] = test system: P388; experiment: Antitumor activity against mouse P388 cells allografted in PS mouse assessed as median survival time at 50 ug/kg relative to control; type: functional; how it was run: as §1
# [17] = test system: P388; experiment: Antitumor activity against mouse P388 cells allografted in PS mouse assessed as median survival time at 12.5 ug/kg relative to control; type: functional; how it was run: as §1
# [18] = test system: Mus musculus; experiment: Toxicity in PS mouse allografted with mouse P388 cells assessed as survival at 100 ug/kg after 4 days; type: organism-based; conditions: in vivo, 0.1 mg/kg, 96 h; how it was run: as §4
# [19] = test system: Mus musculus; experiment: Toxicity in PS mouse allografted with mouse P388 cells assessed as survival at 25 ug/kg after 4 days; type: organism-based; conditions: in vivo, 0.025 mg/kg, 96 h; how it was run: as §4
# [20] = test system: Mus musculus; experiment: Toxicity in PS mouse allografted with mouse P388 cells assessed as survival at 0.4 ug/kg after 4 days; type: organism-based; conditions: in vivo, 0.0004 mg/kg, 96 h; how it was run: as §4
# [21] = test system: KB; experiment: Cytotoxicity against human KB cells; type: functional; conditions: read-out: ED50 (the source's name)
# [22] = test system: Mus musculus; experiment: Toxicity in PS mouse allografted with mouse P388 cells assessed as survival at 3.1 ug/kg after 4 days; type: organism-based; conditions: in vivo, 0.0031 mg/kg, 96 h; how it was run: as §4
# [23] = test system: Mus musculus; experiment: Toxicity in PS mouse allografted with mouse P388 cells assessed as change in body weight at 6.2 ug/kg relative to control; type: organism-based; conditions: in vivo, 0.0062 mg/kg; how it was run: as §2
# [24] = test system: Mus musculus; experiment: Toxicity in PS mouse allografted with mouse P388 cells assessed as change in body weight at 25 ug/kg relative to control; type: organism-based; conditions: in vivo, 0.025 mg/kg; how it was run: as §2
# [25] = test system: Mus musculus; experiment: Toxicity in PS mouse allografted with mouse P388 cells assessed as survival at 1.6 ug/kg after 4 days; type: organism-based; conditions: in vivo, 0.0016 mg/kg, 96 h; how it was run: as §4
# [26] = test system: P388; experiment: Antitumor activity against mouse P388 cells allografted in PS mouse assessed as median survival time at 0.8 ug/kg relative to control; type: functional; how it was run: as §1
# [27] = test system: Mus musculus; experiment: Toxicity in PS mouse allografted with mouse P388 cells assessed as change in body weight at 3.1 ug/kg relative to control; type: organism-based; conditions: in vivo, 0.0031 mg/kg; how it was run: as §2
# [28] = test system: Mus musculus; experiment: Toxicity in PS mouse allografted with mouse P388 cells assessed as survival at 6.2 ug/kg after 4 days; type: organism-based; conditions: in vivo, 0.0062 mg/kg, 96 h; how it was run: as §4
# [29] = test system: Mus musculus; experiment: Toxicity in PS mouse allografted with mouse P388 cells assessed as survival at 0.8 ug/kg after 4 days; type: organism-based; conditions: in vivo, 0.0008 mg/kg, 96 h; how it was run: as §4
# [30] = test system: P388; experiment: Antitumor activity against mouse P388 cells allografted in PS mouse assessed as median survival time at 6.2 ug/kg relative to control; type: functional; how it was run: as §1
# [31] = test system: Mus musculus; experiment: Toxicity in PS mouse allografted with mouse P388 cells assessed as survival at 200 ug/kg after 4 days; type: organism-based; conditions: in vivo, 0.2 mg/kg, 96 h; how it was run: as §4
# [32] = test system: Mus musculus; experiment: Toxicity in PS mouse allografted with mouse P388 cells assessed as change in body weight at 200 ug/kg relative to control; type: organism-based; conditions: in vivo, 0.2 mg/kg; how it was run: as §2
# [33] = test system: P388; experiment: Antitumor activity against mouse P388 cells allografted in PS mouse assessed as median survival time at 200 ug/kg relative to control; type: functional; how it was run: as §1
# [34] = test system: Mus musculus; experiment: Toxicity in PS mouse allografted with mouse P388 cells assessed as change in body weight at 400 ug/kg relative to control; type: organism-based; conditions: in vivo, 0.4 mg/kg; how it was run: as §2
# [35] = test system: Mus musculus; experiment: Toxicity in PS mouse allografted with mouse P388 cells assessed as survival at 400 ug/kg after 4 days; type: organism-based; conditions: in vivo, 0.4 mg/kg, 96 h; how it was run: as §4
# [36] = test system: P388; experiment: Antitumor activity against mouse P388 cells allografted in PS mouse assessed as median survival time at 400 ug/kg relative to control; type: functional; how it was run: as §1
Compound,T/C [1] [%],Activity [2] [g],Activity [3] [g],T/C [4] [%],Activity [5],T/C [6] [%],inhibition [8],Activity [9],Activity [10] [g],T/C [11] [%],Activity [13] [g],Activity [14],T/C [16] [%],T/C [17] [%],Activity [18],Activity [19],EC50 [21] [ng/mL],Activity [31],Activity [32] [g],T/C [33] [%],also measured
COc1cc2cc(c1Cl)N(C)C(=O)C[C@H](OC(=O)[C@H](C)N(C)C(C)=O)[C@]1(C)O[C@H]1[C@H](C)[C@@H]1C[C@@](O)(NC(=O)O1)[C@H](OC)/C=C/C=C(\C)C2 [MAYTANSINE],220,-0.4,0.3,<80,1 ×10⁻⁷ mol/L,155,Active,Non-toxic,1.6,165,1.6,Non-toxic,125,190,Non-toxic,Non-toxic,0.0061,,,,Activity [7]: 1.7 g; T/C [12]: 125%; Activity [15]: 1.4 g; Activity [20]: Non-toxic; Activity [22]: Non-toxic; Activity [23]: 1.3 g; Activity [24]: 0.6 g; Activity [25]: Non-toxic; T/C [26]: 145%; Activity [27]: -0.1 g; Activity [28]: Non-toxic; Activity [29]: Non-toxic; T/C [30]: 195%
COc1cc2cc(c1Cl)NC(=O)/C=C/C(C)=C/[C@H](C)[C@@H]1C[C@@](O)(NC(=O)O1)[C@H](OC)/C=C/C=C(\C)C2,108,0.8,1.8,120,1 ×10⁻⁸ mol/L,104,Active,Non-toxic,0.7,95,1,Non-toxic,120,<80,Non-toxic,Non-toxic,2,Non-toxic,1.2,104,Activity [22]: Non-toxic; Activity [23]: 0.7 g; Activity [24]: -0.8 g; Activity [25]: Non-toxic; Activity [27]: 1.4 g; Activity [28]: Non-toxic; T/C [30]: 87%
CCC(=O)O[C@H]1CC(=O)N(C)c2cc(cc(OC)c2Cl)C/C(C)=C/C=C/[C@@H](OC)[C@@]2(O)C[C@H](OC(=O)N2)[C@@H](C)[C@@H]2O[C@@]12C,153,-2,-0.9,<80,1 nM,129,Active,Non-toxic,-0.3,131,-0.8,Non-toxic,198,163,Toxic,Non-toxic,0.21,Toxic,-3.5,<80,Activity [15]: -0.5 g; Activity [22]: Non-toxic; Activity [23]: -1 g; Activity [24]: -0.5 g; Activity [25]: Non-toxic; T/C [26]: 110%; Activity [27]: 1.3 g; Activity [28]: Non-toxic; Activity [29]: Non-toxic; T/C [30]: 140%
CCCS[C@]12C[C@H](OC(=O)N1)[C@@H](C)[C@@H]1O[C@@]1(C)[C@@H](OC(=O)[C@H](C)N(C)C(C)=O)CC(=O)N(C)c1cc(cc(OC)c1Cl)C/C(C)=C/C=C/[C@H]2OC,,2.8,-1.3,114,1 ×10⁻⁸ mol/L,,Active,Non-toxic,,,,,111,,Non-toxic,,0.18,Non-toxic,0.1,114,Activity [34]: -0.7 g; Activity [35]: Non-toxic; T/C [36]: 114%
CCO[C@]12C[C@H](OC(=O)N1)[C@@H](C)[C@@H]1O[C@@]1(C)[C@@H](OC(=O)[C@H](C)N(C)C(=O)C(C)C)CC(=O)N(C)c1cc(cc(OC)c1Cl)C/C(C)=C/C=C/[C@H]2OC,,3.4,1.3,109,1 ×10⁻⁷ mol/L,,Active,Non-toxic,,,,,100,,Non-toxic,,1.2,Non-toxic,0.3,134,Activity [34]: -0.9 g; Activity [35]: Non-toxic; T/C [36]: 149%
C/C=C/C(=O)O[C@H]1CC(=O)N(C)c2cc(cc(OC)c2Cl)C/C(C)=C/C=C/[C@@H](OC)[C@@]2(O)C[C@H](OC(=O)N2)[C@@H](C)[C@@H]2O[C@@]12C,173,-3.6,-3.5,210,,150,,Non-toxic,-2.5,150,-4.5,Non-toxic,210,170,Non-toxic,Non-toxic,0.23,Non-toxic,-1.8,210,Activity [15]: -4.5 g; Activity [22]: Non-toxic; Activity [23]: -3 g; Activity [24]: -3.6 g; Activity [25]: Non-toxic; T/C [26]: 150%; Activity [27]: -1.7 g; Activity [28]: Non-toxic; Activity [29]: Non-toxic; T/C [30]: 160%
COc1cc2cc(c1Cl)N(C)C(=O)C[C@H](OC(=O)[C@H](C)N(C)C(C)=O)[C@]1(C)O[C@H]1[C@H](C)[C@@H]1C[C@@](OC)(NC(=O)O1)[C@H](OC)/C=C/C=C(\C)C2,,-0.9,-2.3,104,1 ×10⁻⁸ mol/L,,Active,Non-toxic,,,,,101,,Non-toxic,,0.19,Non-toxic,-0.7,93,Activity [34]: -0.9 g; Activity [35]: Non-toxic; T/C [36]: 139%
